# Measurements from different studies.
# Compare with care: the assays were run in different laboratories.
# Target: Serine/threonine-protein kinase pim-1 (PIM1, Homo sapiens, UniProt P11309)
SMILES,read-out,action,technique,tested at,quantity,value
N#CC1(c2ccccn2)CCN(Cc2cc(C(=O)O)c(=O)n3ccccc23)CC1,cell-free assay,,competition with immobilised ligand,1 µM,remaining binding,99%
Cn1cc(-c2cc(F)cc(N3CCn4c(cc5c4CCCC5)C3=O)c2CO)cc(Nc2ccc(N3CCN(C4COC4)CC3)cn2)c1=O,enzyme activity,inhibitor,,0.1 µM,inhibition,11%
COc1ncccc1-c1cnn2ccc(N3CCN(C(=O)OC(C)C)CC3)nc12,binding,,competition with immobilised ligand,1 µM,remaining binding,100%
CC(C)(C)c1cc(C=C(C#N)C#N)cc(Br)c1O,enzyme activity,inhibitor,,0.5 µM,remaining activity,94.7%
Cn1cncc1[C@@](O)(COc1ccc(C#N)cc1-c1ccc(OC(F)(F)F)cc1)c1ccc(C#N)cc1,cell-free assay,,competition with immobilised ligand,1 µM,remaining binding,100%
Cn1cc(-c2cccc(N3CCc4c(sc5c4CC(C)(C)C5)C3=O)c2CO)cc(Nc2ccncn2)c1=O,enzyme activity,inhibitor,,1 µM,inhibition,2%
O=c1[nH]c2ccccc2n1C1CCN(Cc2ccc(-c3[nH]c4cc5ncnc5cc4nc3-c3ccccc3)cc2)CC1,cell-free assay,,,0.5 µM,remaining signal,106%
Cc1nn(C)cc1-c1nc2c(N3CCN(Cc4ccc(Cl)cc4)CC3)c(Cl)cnc2[nH]1,binding,,competition with immobilised ligand,1 µM,remaining binding,100%
